Source: ChEMBL document CHEMBL1132629, “Synthesis and anti-HIV and anti-HBV activities of 2'-fluoro-2', 3'-unsaturated L-nucleosides” (J Med Chem, 1999)

Legend:
[1] = tested on: Vero; assay: Inhibitory activity was evaluated in Vero cells.; assay type: functional, cell-based; conditions: Chlorocebus sabaeus
[2] = tested on: Human immunodeficiency virus 1; assay: Evaluated for anti-HIV activity; assay type: functional, organism-based
Summary of the method: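 Human peripheral blood mononuclear (PBM) cells infected with HIV-1; antiviral potency reported as EC50 (μM); AZT run as positive control.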

[3] = tested on: CCRF-CEM; assay: Cytotoxicity was evaluated in CEM cells; conditions: Homo sapiens
[4] = tested on: PBMC; assay: Cytotoxicity was evaluated in human peripheral blood mononuclear (PBM) cells
[5] = tested on: Hepatitis B virus; assay: The EC50 value was measured on hepatitis B virus; assay type: functional, organism-based
Summary of the method: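 Anti-HBV activity assayed in 2.2.15 cells; EC50 (μM) reported.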

EC50 [2] [µM] | EC50 [5] [µM] | SMILES | IC50 [1] [µM] | IC50 [3] [µM] | IC50 [4] [µM]
76.9 | > 10 | Nc1nc(O)c2ncn([C@@H]3O[C@@H](CO)C=C3F)c2n1 | > 100 | > 100 | > 100
> 100 | > 10 | Nc1nc(O)c2ncn([C@H]3O[C@@H](CO)C=C3F)c2n1 | > 100 | > 100 | > 100
14.5 | > 10 | Nc1nc(Cl)c2ncn([C@@H]3O[C@@H](CO)C=C3F)c2n1 | > 100 | 28.2 | 26.6
> 100 | > 10 | Nc1nc(F)nc2c1ncn2[C@@H]1O[C@@H](CO)C=C1F | > 100 | > 100 | > 100
> 100 | > 10 | Nc1nc(Cl)c2ncn([C@H]3O[C@@H](CO)C=C3F)c2n1 | > 100 | > 100 | > 100
2.2 | > 10 | Nc1nc(F)nc2c1ncn2[C@H]1O[C@@H](CO)C=C1F | 173 | 19.5 | 25.8

Second part, the molecule before the results:

SMILES | EC50 [2] [µM] | EC50 [5] [µM] | IC50 [1] [µM] | IC50 [3] [µM] | IC50 [4] [µM]
Nc1nc(=O)n([C@H]2O[C@@H](CO)C=C2F)cc1F | 0.17 | 0.225 | > 100 | > 100 | > 100
Cc1cn([C@H]2O[C@@H](CO)C=C2F)c(=O)[nH]c1=O | > 100 | > 10 | > 100 | > 100 | > 100
OC[C@H]1C=C(F)[C@@H](n2cnc3c(O)ncnc32)O1 | 4.7 | > 10 | > 100 | > 100 | > 100
Nc1ccn([C@@H]2O[C@@H](CO)C=C2F)c(=O)n1 | > 100 | > 10 | > 100 | > 100 | > 100
OC[C@H]1C=C(F)[C@H](n2cnc3c(O)ncnc32)O1 | > 100 | > 10 | > 100 | > 100 | > 100
Cc1cn([C@H]2C[C@H](N=[N+]=[N-])[C@@H](CO)O2)c(=O)[nH]c1=O [ZIDOVUDINE] |  | > 10 |  |  | > 100
O=c1ccn([C@H]2O[C@@H](CO)C=C2F)c(=O)[nH]1 | > 100 | > 10 | > 100 | > 100 | > 100
O=c1ccn([C@@H]2O[C@@H](CO)C=C2F)c(=O)[nH]1 | > 100 | > 10 | > 100 | > 100 | > 100
Cc1cn([C@@H]2O[C@@H](CO)C=C2F)c(=O)[nH]c1=O | > 100 | > 10 | > 100 | > 100 | > 100
Nc1ncnc2c1ncn2[C@H]1O[C@@H](CO)C=C1F | 1.5 | 1.7 | > 100 | > 100 | > 100
Nc1ncnc2c1ncn2[C@@H]1O[C@@H](CO)C=C1F | 47.6 | > 10 | > 100 | > 100 | > 100
Nc1nc(=O)n([C@@H]2O[C@@H](CO)C=C2F)cc1F | > 100 | > 10 | > 100 | > 100 | > 100
Nc1ccn([C@H]2O[C@@H](CO)C=C2F)c(=O)n1 | 0.51 | 0.18 | > 100 | > 100 | > 100
